# Assay results published in article PMC8612936 (The Lancet. Infectious Diseases, 2021).
# “And” between values parts separate entries of the source, which are not always exact repeats. Equal entries are not always repeated. “Also recorded” adds a separate entry of the source.
# Tests used:
# M5717-resistant mutants = details: pyronaridine partnered with M5717; cited from earlier work
# [1] = Volunteer infection study; format: in vivo, human
# How it was run: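 Intravenously inoculated, blood-stage P falciparum-infected healthy volunteers received one fasted oral dose (150, 400 or 800 mg). They stayed in the clinic until day 4, then attended outpatient follow-up to day 44.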
# Plasmodium falciparum [2] = test: VIS: parasite clearance kinetics and recrudescence; format: in vivo; details: for PRR48 (95% CI), second phase: cohort estimate
# How it was run: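 Volunteers were given about 2800 viable P falciparum-infected erythrocytes intravenously on day −8. Parasitaemia was measured by qPCR of the 18S rRNA gene, twice daily from day 4 after inoculation. A single fasted oral dose (150, 400 or 800 mg) was given when parasitaemia was expected to reach ≥5000 parasites/mL. […] Recrudescence was followed to day 28; artemether–lumefantrine was given on recrudescence or at day 21.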
# CYP3A4 = details: preclinical studies, no reference given; cited from earlier work
# [3] = Single ascending dose study; format: in vivo, human
# Plasmodium falciparum [4] = details: cited from earlier work
# [5] = oral administration of 3–5 mg/kg; cited from earlier work
# Plasmodium spp = details: cited from earlier work
# [6] = VIS: M5717 whole-blood pharmacokinetics; format: in vivo; details: human, po
# How it was run: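 Healthy malaria-naive adults (18–55 y) were inoculated intravenously with about 2800 viable P falciparum-infected erythrocytes on day −8. On day 1 they took a single oral capsule dose (150, 400 or 800 mg) with 250 mL water after fasting ≥8 h, with no food until 4 h. The test compound was measured in whole blood (LLOQ 1 ng/mL), giving AUC0–∞, apparent terminal t½ and Vz/F.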
# [7] = SAD: M5717 whole-blood pharmacokinetics; format: in vivo, human; details: for Vd/F / half-life / AUC(0-inf) / AUC(0-t): whole blood; for AUC(0-t): SAD 2100 mg oral, N=1
# [8] = SAD 2100 mg single oral dose, N=1
# [9] = SAD, all 49 participants dosed with M5717
structure (smiles),measurement,setting,value
COc1ccc2nc3cc(Cl)ccc3c(Nc3cc(CN4CCCC4)c(O)c(CN4CCCC4)c3)c2n1 [pyronaridine],Selection of M5717-resistant mutants,M5717-resistant mutants,prevented selection of M5717-resistant mutants
O=C(NCCN1CCCC1)c1cc(-c2ccc(CN3CCOCC3)cc2)nc2ccc(F)cc12 [M5717],Any adverse event,[1]; VIS 150 mg single oral dose,6 (100%) n (%)
same,Any adverse event related to study treatment,[1]; VIS 150 mg single oral dose,0 n (%)
same,Moderate adverse event (grade 2),[1]; VIS 150 mg single oral dose,2 (33%) n (%)
same,Moderate adverse event (grade 2) related to study treatment,[1]; VIS 150 mg single oral dose,0 n (%)
same,Severe adverse event (grade 3),[1]; VIS 150 mg single oral dose,0 n (%)
same,Any adverse event,[1]; VIS 400 mg single oral dose,8 (100%) n (%)
same,Moderate adverse event (grade 2),[1]; VIS 400 mg single oral dose,3 (38%) n (%)
same,Moderate adverse event (grade 2) related to study treatment,[1]; VIS 400 mg single oral dose,0 n (%)
same,Severe adverse event (grade 3),[1]; VIS 400 mg single oral dose,0 n (%)
same,Any adverse event,[1]; VIS 800 mg single oral dose,7 (88%) n (%)
same,Any adverse event related to study treatment,[1]; VIS 800 mg single oral dose,0 n (%)
same,Moderate adverse event (grade 2),[1]; VIS 800 mg single oral dose,2 (25%) n (%)
same,Moderate adverse event (grade 2) related to study treatment,[1]; VIS 800 mg single oral dose,0 n (%)
same,Severe adverse event (grade 3),[1]; VIS 800 mg single oral dose,1 (13%) n (%)
same,Participants with at least one adverse event after M5717 dosing,"[1]; VIS, all 22 participants",21 (95%) n (%)
same,Time of recrudescence after M5717 dosing,"Plasmodium falciparum [2]; VIS 150 mg, individual participants",10 days and 11 days and 19 days
same,Recrudescence incidence,"Plasmodium falciparum [2]; VIS 150 mg, six participants",50%
same,"PRR48 (95% CI), second phase","Plasmodium falciparum [2]; VIS 400 mg single oral dose, N=6",5127 (1006 to 26 132)
same,Time of recrudescence after M5717 dosing,"Plasmodium falciparum [2]; VIS 400 mg, both participants",12 days
same,Recrudescence incidence,"Plasmodium falciparum [2]; VIS 400 mg, eight participants",25%
same,"PRR48 (95% CI), second phase","Plasmodium falciparum [2]; VIS 800 mg single oral dose, N=7",436 (179 to 1061)
same,Recrudescence,"Plasmodium falciparum [2]; VIS 800 mg, up to 21 days after dosing",No recrudescence
same,Duration of initial slow parasite clearance phase,"Plasmodium falciparum [2]; VIS 150, 400, 800 mg",35 to 55 h
same,Parasite clearance following M5717 dosing,"Plasmodium falciparum [2]; VIS 150, 400, 800 mg",all participants
same,Active or toxic metabolites,CYP3A4,no active or toxic metabolites identified
same,M5717-related dizziness,[3]; 1800 mg only,three
same,M5717-related blurred vision,[3]; 1800 mg or 2100 mg groups only,four
same,M5717-related oral hypoesthesia,[3]; 1800 mg or 2100 mg groups only,three
same,Any adverse event,[3]; SAD 50 mg single oral dose,6 (100%) n (%)
same,Moderate adverse event (grade 2),[3]; SAD 50 mg single oral dose,1 (17%) n (%)
same,Moderate adverse event (grade 2) related to study treatment,[3]; SAD 50 mg single oral dose,0 n (%)
same,Severe adverse event (grade 3),[3]; SAD 50 mg single oral dose,1 (17%) n (%)
same,Any adverse event,[3]; SAD 100 mg single oral dose,5 (83%) n (%)
same,Moderate adverse event (grade 2),[3]; SAD 100 mg single oral dose,1 (17%) n (%)
same,Moderate adverse event (grade 2) related to study treatment,[3]; SAD 100 mg single oral dose,0 n (%)
same,Severe adverse event (grade 3),[3]; SAD 100 mg single oral dose,0 n (%)
same,Any adverse event,[3]; SAD 200 mg single oral dose,3 (50%) n (%)
same,Moderate adverse event (grade 2),[3]; SAD 200 mg single oral dose,0 n (%)
same,Moderate adverse event (grade 2) related to study treatment,[3]; SAD 200 mg single oral dose,0 n (%)
same,Severe adverse event (grade 3),[3]; SAD 200 mg single oral dose,0 n (%)
same,Any adverse event,[3]; SAD 400 mg single oral dose,4 (67%) n (%)
same,Moderate adverse event (grade 2),[3]; SAD 400 mg single oral dose,0 n (%)
same,Moderate adverse event (grade 2) related to study treatment,[3]; SAD 400 mg single oral dose,0 n (%)
same,Severe adverse event (grade 3),[3]; SAD 400 mg single oral dose,0 n (%)
same,Any adverse event,[3]; SAD 600 mg single oral dose,3 (50%) n (%)
same,Moderate adverse event (grade 2),[3]; SAD 600 mg single oral dose,1 (17%) n (%)
same,Moderate adverse event (grade 2) related to study treatment,[3]; SAD 600 mg single oral dose,0 n (%)
same,Severe adverse event (grade 3),[3]; SAD 600 mg single oral dose,0 n (%)
same,Any adverse event,[3]; SAD 1000 mg single oral dose,4 (67%) n (%)
same,Moderate adverse event (grade 2),[3]; SAD 1000 mg single oral dose,0 n (%)
same,Moderate adverse event (grade 2) related to study treatment,[3]; SAD 1000 mg single oral dose,0 n (%)
same,Severe adverse event (grade 3),[3]; SAD 1000 mg single oral dose,0 n (%)
same,Any adverse event,[3]; SAD 1250 mg single oral dose,5 (83%) n (%)
same,Moderate adverse event (grade 2),[3]; SAD 1250 mg single oral dose,1 (17%) n (%)
same,Moderate adverse event (grade 2) related to study treatment,[3]; SAD 1250 mg single oral dose,1 (17%) n (%)
same,Severe adverse event (grade 3),[3]; SAD 1250 mg single oral dose,0 n (%)
same,Any adverse event,[3]; SAD 1800 mg single oral dose,6 (100%) n (%)
same,Moderate adverse event (grade 2),[3]; SAD 1800 mg single oral dose,0 n (%)
same,Moderate adverse event (grade 2) related to study treatment,[3]; SAD 1800 mg single oral dose,0 n (%)
same,Severe adverse event (grade 3),[3]; SAD 1800 mg single oral dose,0 n (%)
same,Any adverse event,[3]; [8],1 (100%) n (%)
same,Any adverse event related to study treatment,[3]; [8],1 (100%) n (%)
same,Moderate adverse event (grade 2),[3]; [8],1 (100%) n (%)
same,Moderate adverse event (grade 2) related to study treatment,[3]; [8],1 (100%) n (%)
same,Severe adverse event (grade 3),[3]; [8],0 n (%)
same,Serious adverse events,[3]; SAD and VIS,No adverse event was serious; also recorded: No serious adverse events
same,Severity of adverse events related to M5717,[3]; SAD and VIS,mild or moderate
same,"Vital signs, ECGs, clinical laboratory parameters",[3]; SAD and VIS,No dose-related trends
same,Participants with adverse events related to M5717,[3]; [9],12 (24%) n (%)
same,Participants with at least one adverse event,[3]; [9],37 (76%) n (%)
same,Dose up to which M5717 is well tolerated,"[3]; single oral dose, healthy adults",≤ 1250 mg
same,Potency against Plasmodium falciparum,Plasmodium falciparum [4],nanomolar potency
same,Half-life in preclinical animal studies,[5],18 to 20 h
same,Minimum inhibitory concentration (MIC),Plasmodium spp; estimated in mice,3 ng/mL
same,Minimum parasiticidal concentration,Plasmodium spp; estimated in mice,10 ng/mL
same,Lag in antimalarial activity,Plasmodium spp; in vitro and in the mouse efficacy model,24 to 48 h
same,AUC(0-inf),[6]; 150 mg,3100 ng·h/mL
same,Vd/F,[6]; 150 mg,5880 L
same,half-life,[6]; 150 mg,106 h
same,Vd/F,[6]; 400 mg,6530 L
same,half-life,[6]; 400 mg,146 h
same,Vd/F,[6]; 800 mg,8890 L
same,half-life,[6]; 800 mg,193 h
same,Time of peak whole-blood concentration after dosing,"[7]; across dose levels, SAD and VIS",approximately 2 h
same,Time with M5717 concentration at least 3 ng/mL in all participants,[7]; doses of 150 mg and higher,at least 168 h
same,Time with M5717 concentration 10 ng/mL or higher in all participants,[7]; doses of 400 mg or higher,at least 168 h
same,Terminal half-life predicted before the study,"[7]; human, prediction before the study",250 h
same,Vd/F,"[7]; human, oral",5880 to 9510 L
same,half-life,"[7]; human, oral",106 to 193 h
same,half-life,"[7]; human, oral, 200 mg",133 to 145 h
same,AUC(0-inf),"[7]; human, po, 50 mg",997 ng·h/mL
same,Vd/F,"[7]; human, po, 50 mg",7640 L
same,half-life,"[7]; human, po, 50 mg",133 h
same,AUC(0-inf),"[7]; human, po, 100 mg",1710 ng·h/mL
same,Vd/F,"[7]; human, po, 100 mg",8890 L
same,half-life,"[7]; human, po, 100 mg",133 h
same,AUC(0-inf),"[7]; human, po, 200 mg",3500 ng·h/mL
same,Vd/F,"[7]; human, po, 200 mg",9510 L
same,half-life,"[7]; human, po, 200 mg",145 h
same,Vd/F,"[7]; human, po, 400 mg",7100 L
same,half-life,"[7]; human, po, 400 mg",155 h
same,Vd/F,"[7]; human, po, 600 mg",7160 L
same,half-life,"[7]; human, po, 600 mg",181 h
same,Vd/F,"[7]; human, po, 1000 mg",6770 L
same,half-life,"[7]; human, po, 1000 mg",169 h
same,Vd/F,"[7]; human, po, 1250 mg",6830 L
same,half-life,"[7]; human, po, 1250 mg",180 h
same,Vd/F,"[7]; human, po, 1800 mg",7060 L
same,half-life,"[7]; human, po, 1800 mg",181 h
same,AUC(0-inf),"[7]; human, po, 2100 mg",43000 ng·h/mL
same,Vd/F,"[7]; human, po, 2100 mg",7870 L
same,half-life,"[7]; human, po, 2100 mg",140 h
same,AUC(0-t),"[7]; human, po, 2100 mg, AUC0–144h",27200 ng·h/mL
same,AUC(0-t),"[7]; human, po, 2100 mg, AUC0–t",42200 ng·h/mL
